Laboratory results published in ChEMBL document CHEMBL4689842, “EUbOPEN Chemogenomics Library wave 1” (2021).

System: U2OS
Test: Multiplex assay against U2OS
Type: toxicity, cell-based
Conditions: human
How it was run: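 Phenotypes for tubulin, mitochondrial mass and membrane permeability are expressed as per cents of healthy-nucleus cells. Cells were stained live at seeding with Hoechst33342, BioTracker Green Microtubule Cytoskeleton Dye, MitoTracker Red and Annexin V Alexa Fluor 680, then imaged after compound addition on a CQ1 microscope at 37°C and 5% CO2. Machine-learning gating in CellPathfinder separated Hoechst high-intensity objects from normal cells, divided normal cells by nuclear state (healthy, pyknosed, fragmented) and divided pyknosed cells into mitotic or apoptotic.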

[1] = 12 h, 1 µM, compound concentration 1 uM, replicate 1
[2] = 12 h, 1 µM, compound concentration 1 uM, replicate 2
[3] = 12 h, 10 µM, compound concentration 10 uM, replicate 1
[4] = 12 h, 10 µM, compound concentration 10 uM, replicate 2
[5] = 24 h, 1 µM, compound concentration 1 uM, replicate 1
[6] = 24 h, 1 µM, compound concentration 1 uM, replicate 2
[7] = 24 h, 10 µM, compound concentration 10 uM, replicate 1
[8] = 24 h, 10 µM, compound concentration 10 uM, replicate 2
[9] = 48 h, 1 µM, compound concentration 1 uM, replicate 1
[10] = 48 h, 1 µM, compound concentration 1 uM, replicate 2
[11] = 48 h, 10 µM, compound concentration 10 uM, replicate 1
[12] = 48 h, 10 µM, compound concentration 10 uM, replicate 2

What does the source list for `CN1CCC(=C2c3ccccc3CC(=O)c3sccc32)CC1.O=C(O)/C=C/C(=O)O` [KETOTIFEN FUMARATE]?
Population Apoptotic (%) [1]: 63%; Population Fragmented Nuclei (%) [1]: 10%; Population Healthy Nuclei (%) [1]: 75%; Population Hoechst High Intensity Objects (%) [1]: 5%; Population Membrane Permeable-Phenotype (%) [1]: 15%; Population Mitochondria Different-Phenotype (%) [1]: 19%; Population Mitotic Cells (%) [1]: 36%; Population Normal (%) [1]: 94%; Population Pyknosed Nuclei (%) [1]: 13%; Population Tubulin-Different-Phenotype (%) [1]: 19%; Total Cell Count [1]: 178; Population Apoptotic (%) [2]: 75%; Population Fragmented Nuclei (%) [2]: 6%; Population Healthy Nuclei (%) [2]: 87%; Population Membrane Permeable-Phenotype (%) [2]: 10%; Population Mitochondria Different-Phenotype (%) [2]: 12%; Population Mitotic Cells (%) [2]: 25%; Population Pyknosed Nuclei (%) [2]: 6%; Population Tubulin-Different-Phenotype (%) [2]: 9%; Total Cell Count [2]: 56; Population Apoptotic (%) [3]: 52%; Population Fragmented Nuclei (%) [3]: 15%; Population Healthy Nuclei (%) [3]: 62%; Population Hoechst High Intensity Objects (%) [3]: 5%; Population Membrane Permeable-Phenotype (%) [3]: 15%; Population Mitochondria Different-Phenotype (%) [3]: 90%; Population Mitotic Cells (%) [3]: 48%; Population Normal (%) [3]: 94%; Population Pyknosed Nuclei (%) [3]: 21%; Population Tubulin-Different-Phenotype (%) [3]: 97%; Total Cell Count [3]: 167; Population Apoptotic (%) [4]: 33%; Population Fragmented Nuclei (%) [4]: 2%; Population Healthy Nuclei (%) [4]: 75%; Population Hoechst High Intensity Objects (%) [4]: 1%; Population Mitotic Cells (%) [4]: 66%; Population Normal (%) [4]: 98%; Population Pyknosed Nuclei (%) [4]: 22%; Population Tubulin-Different-Phenotype (%) [4]: 95%; Total Cell Count [4]: 67; Population Apoptotic (%) [5]: 48%; Population Healthy Nuclei (%) [5]: 77%; Population Hoechst High Intensity Objects (%) [5]: 5%; Population Membrane Permeable-Phenotype (%) [5]: 8%; Population Mitochondria Different-Phenotype (%) [5]: 16%; Population Mitotic Cells (%) [5]: 52%; Population Normal (%) [5]: 94%; Population Pyknosed Nuclei (%) [5]: 14%; Population Tubulin-Different-Phenotype (%) [5]: 11%; Total Cell Count [5]: 180; Population Apoptotic (%) [6]: 100%; Population Fragmented Nuclei (%) [6]: 8%; Population Healthy Nuclei (%) [6]: 86%; Population Hoechst High Intensity Objects (%) [6]: 7%; Population Membrane Permeable-Phenotype (%) [6]: 9%; Population Mitochondria Different-Phenotype (%) [6]: 10%; Population Mitotic Cells (%) [6]: 0%; Population Normal (%) [6]: 92%; Population Pyknosed Nuclei (%) [6]: 5%; Population Tubulin-Different-Phenotype (%) [6]: 4%; Total Cell Count [6]: 64; Population Apoptotic (%) [7]: 62%; Population Fragmented Nuclei (%) [7]: 14%; Population Healthy Nuclei (%) [7]: 59%; Population Hoechst High Intensity Objects (%) [7]: 6%; Population Membrane Permeable-Phenotype (%) [7]: 5%; Population Mitochondria Different-Phenotype (%) [7]: 96%; Population Mitotic Cells (%) [7]: 37%; Population Normal (%) [7]: 93%; Population Pyknosed Nuclei (%) [7]: 25%; Population Tubulin-Different-Phenotype (%) [7]: 85%; Total Cell Count [7]: 186; Population Apoptotic (%) [8]: 59%; Population Fragmented Nuclei (%) [8]: 6%; Population Healthy Nuclei (%) [8]: 66%; Population Hoechst High Intensity Objects (%) [8]: 2%; Population Membrane Permeable-Phenotype (%) [8]: 22%; Population Mitochondria Different-Phenotype (%) [8]: 98%; Population Mitotic Cells (%) [8]: 40%; Population Normal (%) [8]: 97%; Population Pyknosed Nuclei (%) [8]: 27%; Population Tubulin-Different-Phenotype (%) [8]: 88%; Total Cell Count [8]: 80; Population Apoptotic (%) [9]: 40%; Population Fragmented Nuclei (%) [9]: 4%; Population Healthy Nuclei (%) [9]: 86%; Population Hoechst High Intensity Objects (%) [9]: 4%; Population Membrane Permeable-Phenotype (%) [9]: 5%; Population Mitochondria Different-Phenotype (%) [9]: 13%; Population Mitotic Cells (%) [9]: 59%; Population Normal (%) [9]: 95%; Population Pyknosed Nuclei (%) [9]: 8%; Population Tubulin-Different-Phenotype (%) [9]: 11%; Total Cell Count [9]: 182; Population Apoptotic (%) [10]: 28%; Population Fragmented Nuclei (%) [10]: 8%; Population Healthy Nuclei (%) [10]: 80%; Population Hoechst High Intensity Objects (%) [10]: 2%; Population Membrane Permeable-Phenotype (%) [10]: 4%; Population Mitochondria Different-Phenotype (%) [10]: 9%; Population Mitotic Cells (%) [10]: 71%; Population Normal (%) [10]: 97%; Population Pyknosed Nuclei (%) [10]: 11%; Population Tubulin-Different-Phenotype (%) [10]: 7%; Total Cell Count [10]: 63; Population Apoptotic (%) [11]: 66%; Population Fragmented Nuclei (%) [11]: 12%; Population Healthy Nuclei (%) [11]: 60%; Population Membrane Permeable-Phenotype (%) [11]: 9%; Population Mitochondria Different-Phenotype (%) [11]: 70%; Population Mitotic Cells (%) [11]: 33%; Population Pyknosed Nuclei (%) [11]: 27%; Population Tubulin-Different-Phenotype (%) [11]: 72%; Total Cell Count [11]: 263; Population Apoptotic (%) [12]: 57%; Population Fragmented Nuclei (%) [12]: 7%; Population Healthy Nuclei (%) [12]: 63%; Population Hoechst High Intensity Objects (%) [12]: 7%; Population Membrane Permeable-Phenotype (%) [12]: 16%; Population Mitochondria Different-Phenotype (%) [12]: 75%; Population Mitotic Cells (%) [12]: 42%; Population Normal (%) [12]: 92%; Population Pyknosed Nuclei (%) [12]: 29%; Population Tubulin-Different-Phenotype (%) [12]: 78%; Total Cell Count [12]: 130
